# Active and inactive are the calls of the source. The rule behind the calls is not given here.
# How the values were obtained:
# Mus musculus [1] = test: Toxicity in HBV infected 1.3.32 transgenic mouse liver assessed as hepatitis at 1 mg/kg, iv single dose after 2 days by rotine […] method; assay type: organism-based; design: dose 1 mg/kg, route intravenous; settings: in vivo, 48 h
# How it was run: (§1)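 Male HBV 1.3.32 transgenic mice, 8–12 weeks, HBeAg-matched. Each got a single i.v. dose in saline/mannitol: 1 mg/kg examined at day 1, 2 or 6, or 0.2, 1.0 or 5.0 mg/kg examined at 24 h. Diluent-only animals served as controls. Livers from representative mice were fixed in zinc-buffered formalin, embedded in paraffin and stained with H&E for pathology.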
# Hepatitis B virus [2] = settings: 1 mg/kg
# Mus musculus [3] = test: Toxicity in HBV infected 1.3.32 transgenic mouse assessed as stress, ruffled fur at 5 mg/kg, iv after 24 hrs; assay type: organism-based; design: dose 5 mg/kg, route intravenous; settings: in vivo
# Hepatitis B virus [4] = settings: 1 mg/kg; remark: listed apart in the source
# Mus musculus [5] = test: Toxicity in HBV infected 1.3.32 transgenic mouse assessed as labored breathing, hunched posture at 5 mg/kg, iv after 24 hrs; assay type: organism-based; design: dose 5 mg/kg, route intravenous; settings: in vivo
# Mus musculus [6] = test: Toxicity in HBV infected 1.3.32 transgenic mouse liver assessed as hepatitis at 5 mg/kg, iv single dose after 24 hrs by rotine […] method; assay type: organism-based; design: dose 5 mg/kg, route intravenous; settings: in vivo; how it was run: as §1
# Mus musculus [7] = test: Toxicity in HBV infected 1.3.32 transgenic mouse liver assessed as hepatitis at 1 mg/kg, iv single dose after 6 days by rotine […] method; assay type: organism-based; design: dose 1 mg/kg, route intravenous; settings: in vivo, 144 h; how it was run: as §1
# Mus musculus [8] = test: Toxicity in HBV infected 1.3.32 transgenic mouse liver assessed as serum alanine aminotransferase level at 5 mg/kg, iv after 24 hrs; assay type: organism-based; design: dose 5 mg/kg, route intravenous; settings: in vivo
# How it was run: (§2)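 Serum ALT was read spectrophotometrically with Infinity ALT reagent against enzyme standards. Mice were HBV 1.3.32 transgenic males, 8–12 weeks, HBeAg-matched, with 3–4 per group. They received a single i.v. injection in 0.9% NaCl/mannitol: 1 mg/kg sampled at 1, 2, 3 or 6 days, or 0.2, 1 or 5 mg/kg sampled at 24 h. Controls got diluent only.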
# Hepatitis B virus [9] = test: Antiviral activity against HBV infected in 1.3.32 transgenic mouse assessed as serum HBeAg level at 5 mg/kg, iv single dose after 24 hrs by ELISA; assay type: functional
# How it was run: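 Serum HBeAg and HBsAg were measured by ELISA in HBV 1.3.32 transgenic mice (male, 8-12 wk) after one i.v. dose in 0.9% NaCl/mannitol. Values are relative to control mice given diluent. 3-4 mice per group; mean ± SEM; Student's t test.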
# Mus musculus [10] = test: Toxicity in HBV infected 1.3.32 transgenic mouse liver assessed as hepatitis at 1 mg/kg, iv single dose after 1 day by rotine […] method; assay type: organism-based; design: dose 1 mg/kg, route intravenous; settings: in vivo, 24 h; how it was run: as §1
# Mus musculus [11] = test: Toxicity in HBV infected 1.3.32 transgenic mouse liver assessed as hepatitis at 0.2 mg/kg, iv single dose after 24 hrs by rotine […] method; assay type: organism-based; design: dose 0.2 mg/kg, route intravenous; settings: in vivo; how it was run: as §1
# Mus musculus [12] = test: Toxicity in 1.3.32 transgenic mouse assessed as serum alanine aminotransferase level liver at 1 mg/kg, iv after 6 days […]; assay type: organism-based; design: dose 1 mg/kg, route intravenous; settings: in vivo, 144 h
# Mus musculus [13] = test: Toxicity in 1.3.32 transgenic mouse liver assessed as serum alanine aminotransferase level at 1 mg/kg, iv after 2 days; assay type: organism-based; design: dose 1 mg/kg, route intravenous; settings: in vivo, 48 h; how it was run: as §2
# Hepatitis B virus [14] = settings: 5 mg/kg
# Hepatitis B virus [15] = settings: 0.2 mg/kg
# Hepatitis B virus [16] = settings: Liver, 1 mg/kg
# Hepatitis B virus [17] = settings: Liver, 1 mg/kg; remark: listed apart in the source
# Hepatitis B virus [18] = settings: 1 mg/kg; remark: listed apart in the source
smiles,measurement,setting,value
CC(C)C[C@H](NC(=O)[C@H](Cc1ccccc1)NC(=O)c1cnccn1)B(O)O [BORTEZOMIB],Activity,Mus musculus [1],Non-toxic
same,inhibition,Hepatitis B virus [2],Active
same,Activity,Mus musculus [3],Toxic
same,inhibition,Hepatitis B virus [4],Active
same,Activity,Mus musculus [5],Toxic
same,Activity,Mus musculus [6],Non-toxic
same,Activity,Mus musculus [7],Non-toxic
same,Activity,Mus musculus [8],Toxic
same,Activity,Hepatitis B virus [9],50%
same,Activity,Mus musculus [10],Non-toxic
same,Activity,Mus musculus [11],Non-toxic
same,Activity,Mus musculus [12],Non-toxic
same,Activity,Mus musculus [13],Toxic
same,inhibition,Hepatitis B virus [14],Active
same,inhibition,Hepatitis B virus [15],inactive
same,inhibition,Hepatitis B virus [16],Active
same,inhibition,Hepatitis B virus [17],Active
same,inhibition,Hepatitis B virus [18],inactive

# From ChEMBL document CHEMBL1212793, “Bortezomib inhibits hepatitis B virus replication in transgenic mice” (Antimicrob Agents Chemother, 2010)
